Assay results as given in ChEMBL document CHEMBL4007413, “Replacing d-Glucosamine with Its l-Enantiomer in Glycosylated Antitumor Ether Lipids (GAELs) Retains Cytotoxic Effects against Epithelial Cancer Cells and Cancer Stem Cells” (J Med Chem, 2017).
Calls of active or inactive are those of the source. No cut-off for these calls is given here.

What was measured:
JIMT-1 [1] = experiment: Cytotoxicity against human JIMT1 cells assessed as decrease in cell viability up to 8 uM after 48 hrs in presence of pan-caspase inhibitor QVD-OPh by MTS assay; type: functional, cell-based
Summary of the method: (§1)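 DU-145 and JIMT-1 cells (DMEM + 10% FBS) were treated with compounds with or without the pan-caspase inhibitor QVD-OPh (40 µM). Viability was read by MTS: cells were seeded, treated 24 h later for 48 h, given MTS (20% v/v) for 1–4 h, and read at OD490 against cell-free blanks.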

MDA-MB-231 [2] = experiment: Cytotoxicity against human MDA-MB-231 cells assessed as decrease in cell viability after 48 hrs by MTS assay; type: functional; details: MDA-MB-231, 48 h
Summary of the method: (§2)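 Cells were seeded at equal numbers and, after 24 h, exposed to compounds (0–30 µM) for 48 h. MTS reagent (20% v/v) was then added for 1–4 h, and OD490 was read. Cell-free medium wells served as blanks. Media were DMEM/F12 + 10% FBS for BT-474; DMEM + 10% FBS for DU-145 and MDA-MB-231; and DMEM + 10% FBS + 2.5% horse serum for MiaPaCa-2. Values are mean ± SD, n=6.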

BT-474 [3] = experiment: Disruption of cancer stem cells spheroids derived from human BT474 cells at >=7.5 uM after 3 days by microscopic analysis; type: functional, cell-based
Summary of the method: (§3)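 Cancer stem cells were isolated from BT-474 by ALDH1 activity. Equal numbers were seeded in ultra-low-adhesion wells and grown to spheroids. Spheroids were then incubated with or without compounds for 3 days. Spheroid integrity was assessed by light microscopy (×10). Viability was measured in parallel by MTS.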

DU-145 [4] = experiment: Cytotoxicity against human DU145 cells assessed as decrease in cell viability up to 8 uM after 48 hrs in presence of pan-caspase inhibitor QVD-OPh by MTS assay; type: functional, cell-based; summary of the method: as §1
MIA PaCa-2 [5] = experiment: Cytotoxicity against human MIAPaCa2 cells assessed as decrease in cell viability after 48 hrs by MTS assay; type: functional; details: MIA PaCa-2, 48 h; summary of the method: as §2
BT-474 [6] = experiment: Cytotoxicity against human BT474 cells assessed as decrease in cell viability after 48 hrs by MTS assay; type: functional; details: BT-474, 48 h; summary of the method: as §2
DU-145 [7] = experiment: Cytotoxicity against human DU145 cells assessed as decrease in cell viability after 48 hrs by MTS assay; type: functional; details: DU-145, 48 h; summary of the method: as §2
Erythrocyte = experiment: Induction of hemolysis in sheep erythrocytes at 30 uM after 30 mins by spectrophotometric analysis; type: functional, Ovis aries
DU-145 [8] = experiment: Cytotoxicity against human DU145 cells assessed as decrease in cell viability up to 8 uM after 48 hrs in absence of pan-caspase inhibitor QVD-OPh by MTS assay; type: functional, cell-based; summary of the method: as §1
JIMT-1 [9] = experiment: Cytotoxicity against human JIMT1 cells assessed as decrease in cell viability up to 8 uM after 48 hrs in absence of pan-caspase inhibitor QVD-OPh by MTS assay; type: functional, cell-based; summary of the method: as §1
MDA-MB-231 [10] = experiment: Cytotoxicity against human MDA-MB-231 cells assessed as cell death at 7.5 uM after 48 hrs by MTS assay; type: functional
Summary of the method: (§4)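 Equal numbers of cells were plated. After 24 h they were exposed to compounds (0–30 µM) for 48 h, then given MTS reagent (20% v/v) for 1–4 h. OD490 was read against cell-free blank wells; mean ± SD of 6 determinations. Media: BT-474 in DMEM/F12 + 10% FBS; DU-145, JIMT-1 and MDA-MB-231 in DMEM + 10% FBS; MiaPaCa-2 in DMEM + 10% FBS + 2.5% horse serum; PC-3 in F12K + 10% FBS; all with penicillin/streptomycin.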

JIMT-1 [11] = experiment: Induction of cell death in human JIMT1 cells assessed as rounding up of cells at 4 uM after 6 hrs by fluorescence microscopic analysis; type: functional, cell-based
DU-145 [12] = experiment: Induction of membrane lysis in human DU145 cells at 6 uM after 6 hrs by EthD-1 staining based fluorescence microscopic analysis; type: functional, cell-based
Summary of the method: (§5)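 DU-145 cells were incubated with compounds at 6 µM for 6 h. They were then stained with cell-impermeant ethidium homodimer-1 and examined by fluorescence microscopy for cell rounding and red DNA staining. Cells given 0.01% Triton X-100 for 10 min served as the lysis control.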

BT-474 [13] = experiment: Cytotoxicity against cancer stem cells derived from human BT474 cells assessed as cancer stem cell death at 7.5 uM after 3 days by MTS assay; type: functional
Summary of the method: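 CSCs were isolated from BT-474 using ALDH1 activity as the stemness marker. They were grown in ultra-low adhesion wells for 4 days to form spheroids. Spheroids were then exposed to compounds (0–20 µM) for 3 days. Viability was read by MTS assay and expressed as % of untreated control.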

PC-3 = experiment: Cytotoxicity against human PC3 cells assessed as cell death at 7.5 uM after 48 hrs by MTS assay; type: functional; summary of the method: as §4
DU-145 [14] = experiment: Induction of cell death in human DU145 cells assessed as rounding up of cells at 6 uM after 6 hrs fluorescence microscopic analysis; type: functional, cell-based; summary of the method: as §5
MIA PaCa-2 [15] = experiment: Cytotoxicity against human MIAPaCa2 cells assessed as cell death at 7.5 uM after 48 hrs by MTS assay; type: functional; summary of the method: as §4
[16] = Stability in bovine liver extracts assessed as bovine liver glycosidase mediated compound cleavage by TLC analysis; type: ADME, Bos taurus; details: cattle
Summary of the method: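 A bovine liver glycosidase fraction in 0.05 M sodium citrate pH 5.0 was combined with 0.2 M citrate pH 4.4 buffer, substrate (30 mM stock) and Triton X-100 (10% stock) for solubilization. Controls were no enzyme and a β-D-glucose-based GAEL. After 1 h, methanol was added, the mixture was centrifuged, and the supernatant was analysed by TLC. Run in quadruplicate.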

BT-474 [17] = experiment: Cytotoxicity against human BT474 cells assessed as cell death at 7.5 uM after 48 hrs by MTS assay; type: functional; summary of the method: as §4
BXPC-3 = experiment: Induction of cell death in human BxPC3 cells assessed as clear large vacuole formation at 5 uM after 4 hrs
DU-145 [18] = experiment: Cytotoxicity against human DU145 cells assessed as cell death at 7.5 uM after 48 hrs by MTS assay; type: functional; summary of the method: as §4
JIMT-1 [19] = experiment: Cytotoxicity against human JIMT1 cells assessed as cell death at 7.5 uM after 48 hrs by MTS assay; type: functional; summary of the method: as §4
BT-474 [20] = experiment: Disruption of cancer stem cells spheroids derived from human BT474 cells at >=5 uM after 3 days by microscopic analysis; type: functional, cell-based; summary of the method: as §3
JIMT-1 [21] = experiment: Induction of membrane lysis in human JIMT1 cells at 4 uM after 6 hrs by EthD-1 staining based fluorescence microscopic analysis; type: functional, cell-based

Row | SMILES | Activity (JIMT-1 [1]) | CC50 (MDA-MB-231 [2]) | Activity (BT-474 [3]) | Activity (DU-145 [4]) | CC50 (MIA PaCa-2 [5]) | CC50 (BT-474 [6]) | CC50 (DU-145 [7]) | Activity (Erythrocyte) | Activity (DU-145 [8]) | Activity (JIMT-1 [9]) | Activity (MDA-MB-231 [10]) | Activity (JIMT-1 [11]) | Activity (DU-145 [12]) | Activity (BT-474 [13]) | Activity (PC-3) | Activity (DU-145 [14]) | Activity (MIA PaCa-2 [15]) | Stability [16] | Activity (BT-474 [17]) | Activity (DU-145 [18]) | also measured
1 | CCCCCCCCCCCCCCCCOC[C@H](CO[C@@H]1O[C@@H](CN)[C@H](O)[C@@H](O)[C@@H]1N)OC | Active | 4 to 11 µM | Active | Active | 4 to 11 µM | 4 to 11 µM | 4 to 11 µM | <5% | Active | Active |  |  |  |  |  |  |  |  |  |  | 
2 | CCCCCCCCCCCCCCCCOC[C@H](CO[C@@H]1O[C@@H](CN)[C@H](OCc2ccccc2)[C@@H](O)[C@@H]1N)OC | Active | 2 to 6 µM |  | Active | 2 to 6 µM | 2 to 6 µM | 2 to 6 µM | <5% | Active | Active | >95% | Active | inactive | >95% | >95% | Active | >95% | Stable | >95% | >95% | Activity (BXPC-3): Active; Activity (JIMT-1 [19]): >95%; Activity (BT-474 [20]): Active; Activity (JIMT-1 [21]): inactive
3 | CCCCCCCCCCCCCCCCOC[C@H](CO[C@@H]1O[C@H](CN)[C@@H](OCc2ccccc2)[C@H](O)[C@H]1N)OC |  | 2 to 6 µM |  |  | 2 to 6 µM | 2 to 6 µM | 2 to 6 µM | <5% |  |  | >95% | Active | inactive | >95% | >95% | Active | >95% |  | >95% | >95% | Activity (JIMT-1 [19]): >95%; Activity (BT-474 [20]): Active; Activity (JIMT-1 [21]): inactive
4 | CCCCCCCCCCCCCCCCOC[C@H](CO[C@@H]1O[C@H](CO)[C@@H](O)[C@H](O)[C@H]1N)OC |  | 6.5 to 13 µM | Active |  | 6.5 to 13 µM | 6.5 to 13 µM | 6.5 to 13 µM | <5% |  |  |  |  |  |  |  |  |  | Stable |  |  | 
